Data reported in article PMC9097774 (International Journal of Oncology, 2022).

Tests used:
[1] = cited from earlier work
[2] = system: GLUT2 expression in HepG2 and Huh7 cells; test: Western blotting of GLUT2; assay type: cell-based, human; conditions: Fig. S1
HDAC1 = HDAC1 (Homo sapiens, UniProt Q13547); test: Cell free fluorogenic HDAC assay; assay type: biochemical; conditions: IC50 and two-fold IC50 concentrations; control set to 100%
[3] = system: p53 phosphorylation in HepG2 and Huh7 cells; test: Western blotting of p53 and phosphorylated p53; assay type: cell-based, human; conditions: 24 h; BB 0.6 and 1.2 µM; Vs 4.0 µM
In short: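 HepG2 and Huh7 cells were treated 24 h in RPMI with test compound (0.6 or 1.2 µM) or reference HDAC inhibitor (4.0 µM). Whole-cell extracts were made in SDS/deoxycholate/NP-40 buffer with protease inhibitors. Samples of 30 µg protein were run on 7.5% or 12% SDS-PAGE and blotted to PVDF. Blots were milk-blocked, given primary antibody overnight at 4°C, then HRP secondary (1:10,000) for 1 h. Tubulin served as loading control.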

HepG2 cells = test: Glycolytic activity; assay type: cell-based, human; conditions: cell culture supernatant; Fig. S1
In short: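 Glucose remaining and lactate released into the cell culture supernatant were measured with a blood gas analyser.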

Chain of HDAC1 (Q13547 whole entry): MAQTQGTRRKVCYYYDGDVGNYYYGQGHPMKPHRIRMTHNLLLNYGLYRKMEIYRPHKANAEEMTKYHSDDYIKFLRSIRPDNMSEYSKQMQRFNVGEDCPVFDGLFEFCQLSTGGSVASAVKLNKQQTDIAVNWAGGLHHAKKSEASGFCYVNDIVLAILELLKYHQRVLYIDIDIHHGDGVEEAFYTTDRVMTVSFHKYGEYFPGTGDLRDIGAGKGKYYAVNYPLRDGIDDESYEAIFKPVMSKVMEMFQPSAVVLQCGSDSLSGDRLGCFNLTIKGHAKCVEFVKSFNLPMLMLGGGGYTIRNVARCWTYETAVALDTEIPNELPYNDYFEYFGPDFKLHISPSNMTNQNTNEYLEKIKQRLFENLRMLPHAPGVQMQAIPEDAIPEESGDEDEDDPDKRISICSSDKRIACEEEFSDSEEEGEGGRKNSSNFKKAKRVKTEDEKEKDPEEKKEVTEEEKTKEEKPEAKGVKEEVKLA

Structure (SMILES) | therapeutic concentration [1] | Protein expression levels of GLUT2 [2] | effect on activity of HDAC1 (HDAC1) | phosphorylation of p53 [3] | glycolytic activity (glucose consumption, lactate production) (HepG2 cells)
CNC(=O)c1cc(Oc2ccc(NC(=O)Nc3ccc(Cl)c(C(F)(F)F)c3)cc2)ccn1 [sorafenib] | ~ 8 µM |  |  |  | 
O=C(CCCCCCC(=O)Nc1ccccc1)NO [vorinostat] |  | markedly reduced the expression of GLUT2 | potent inhibitory effects | no increase in p53 phosphorylation | no such reduction in glycolytic activity could be observed
